Assay results gathered from unrelated publications.
Compare with care: the assays were run in different laboratories.
Oprk1: Kappa-type opioid receptor (Oprk1, Mus musculus, UniProt P33534)
BCHE: Cholinesterase (BCHE, Homo sapiens, UniProt P06276)

The Ki of `CC(C)[C@H](CN1CCc2ccccc2C1)NC(=O)c1cccc(-c2cccc(O)c2)c1` is reported as 0.87 µM (Oprk1; ligand displacement; radioligand).
For `COc1c2c(cc3c1-c1c(cc4c(c1OC)OCO4)C[C@H](C)[C@H](C)C3)OCO2`, the IC50 was over 100 µM (BCHE; enzyme activity; inhibitor; Ellman).
With `Cc1c(CC(=O)N[C@@H](CN2CCc3ccccc3C2)C(C)C)cccc1[N+](=O)[O-]` the Ki was 3.38 µM (Oprk1; ligand displacement; radioligand).
`Cn1cc2cc(C(F)(F)c3nnc4ccc(-c5cnn(C6CC6)c5)nn34)c(F)cc2n1` gave an IC50 of over 1 µM (Fibroblast growth factor receptor 4 (FGFR4, Homo sapiens, UniProt P22455); enzyme activity; inhibitor; ADP detection).
`CCOC(=O)c1ccc(OC(=O)CCCCCN=C(N)N)cc1` has an IC50 of 0.0864 µM (Plasma kallikrein (KLKB1, Homo sapiens, UniProt P03952); enzyme activity; inhibitor).
With `CC(C)c1cc2c(c(O)c1O)[C@@]13CCCC(C)(C)[C@@H]1[C@H](OC3=O)[C@H]2O` the IC50 was 0.00075 µM (BCHE; enzyme activity; inhibitor).
For `COc1cc(/C=C/C(=O)O)ccc1OCc1cn(CC(=O)Nc2ccc(Cl)cc2Cl)nn1`, the Ki was 1.85 µM (BCHE; enzyme activity; inhibitor; Ellman).
For `CC(C)[C@@H](CN1CCc2ccccc2C1)NC(=O)Cc1c[nH]c2ccccc12`, the Ki was 2.75 µM (Oprk1; ligand displacement; radioligand).
The IC50 of `C=CCOc1ccc(C(=O)/C=C/c2ccc(OC)cc2)c(OS(=O)(=O)c2ccccc2[N+](=O)[O-])c1I` is reported as 14.2 µM (BCHE; enzyme activity; inhibitor).
With `CSCC[C@H](NC(=O)[C@H](CCCNC(=N)N)NC(=O)[C@H](Cc1ccc(O)cc1)NC(=O)[C@@H]1CCCN1C(=O)CNC(=O)[C@H](CCC(=O)O)NC(=O)[C@H](Cc1c[nH]cn1)NC(=O)[C@H](CCCCN)NC(=O)[C@H](CCCCN)NC(=O)[C@H](CCC(=O)O)NC(=O)[C@H](C)N)C(=O)N[C@@H](CCC(=O)O)C(=O)N[C@@H](Cc1c[nH]cn1)C(=O)N[C@@H](Cc1ccccc1)C(=O)N[C@@H](CCCNC(=N)N)C(=O)N[C@@H](Cc1c[nH]c2ccccc12)C(=O)NCC(=O)N[C@@H](CO)C(=O)N1CCC[C@H]1C(=O)N1CCC[C@H]1C(=O)N[C@@H](CCCCN)C(=O)N[C@@H](CC(=O)O)C(=O)O` the EC50 was 0.00146 µM (Melanocortin receptor 4 (MC4R, Homo sapiens, UniProt P32245); reporter gene; agonist; luciferase).
For `C=CCOc1ccc(C(=O)/C=C/c2cccc(F)c2)c(OS(=O)(=O)c2ccc(OC)cc2)c1I`, the IC50 was 14.5 µM (BCHE; enzyme activity; inhibitor).
`CC(C)c1cc2c(c(O)c1O)[C@@]13CCCC(C)(C)[C@@H]1C[C@@H]2OC3=O` gave an IC50 of 0.00095 µM (BCHE; enzyme activity; inhibitor).
`C=CCc1ccc(O)c(-c2cc(CC=C)ccc2O)c1` gave an IC50 of over 100 µM (BCHE; enzyme activity; inhibitor; Ellman).
For `C=CCOc1ccc(C(=O)/C=C/c2ccc(OC)cc2)c(OS(C)(=O)=O)c1I`, the IC50 was 53.8 µM (BCHE; enzyme activity; inhibitor).
The IC50 of `CC(C)c1cc2c(c(O)c1O)[C@@]13CCCC(C)(C)[C@@H]1[C@@H](O)[C@@H]2OC3=O` is reported as 0.00141 µM (BCHE; enzyme activity; inhibitor).
`C=CCOc1ccc(C(=O)/C=C/c2ccc(OC)cc2)c(OS(=O)(=O)c2ccc(OC)cc2)c1I` gave an IC50 of 30.1 µM (BCHE; enzyme activity; inhibitor).
For `CC(C)c1cc2c(c(O)c1O)[C@@]1(C(=O)O)CCCC(C)(C)[C@@H]1CC2`, the Ki was 0.00049 µM (BCHE; enzyme activity; inhibitor; absorbance).
